Measured values reported in ChEMBL document CHEMBL2331548, “Identification of N-acyl 4-(3-pyridonyl)phenylalanine derivatives and their orally active prodrug esters as dual acting α4β1 and α4β7 receptor antagonists” (Bioorg Med Chem Lett, 2013).
Values after ≈ are worked out from the molar mass of the structure shown. Active and inactive are the calls of the source. The calls are words filed in the database; no cut-off is given here.

Key:
[1] = molecular target: hERG (KCNH2) (Homo sapiens, UniProt Q12809); test: Inhibition of human ERG
hERG (KCNH2), sequence (Q12809 whole entry): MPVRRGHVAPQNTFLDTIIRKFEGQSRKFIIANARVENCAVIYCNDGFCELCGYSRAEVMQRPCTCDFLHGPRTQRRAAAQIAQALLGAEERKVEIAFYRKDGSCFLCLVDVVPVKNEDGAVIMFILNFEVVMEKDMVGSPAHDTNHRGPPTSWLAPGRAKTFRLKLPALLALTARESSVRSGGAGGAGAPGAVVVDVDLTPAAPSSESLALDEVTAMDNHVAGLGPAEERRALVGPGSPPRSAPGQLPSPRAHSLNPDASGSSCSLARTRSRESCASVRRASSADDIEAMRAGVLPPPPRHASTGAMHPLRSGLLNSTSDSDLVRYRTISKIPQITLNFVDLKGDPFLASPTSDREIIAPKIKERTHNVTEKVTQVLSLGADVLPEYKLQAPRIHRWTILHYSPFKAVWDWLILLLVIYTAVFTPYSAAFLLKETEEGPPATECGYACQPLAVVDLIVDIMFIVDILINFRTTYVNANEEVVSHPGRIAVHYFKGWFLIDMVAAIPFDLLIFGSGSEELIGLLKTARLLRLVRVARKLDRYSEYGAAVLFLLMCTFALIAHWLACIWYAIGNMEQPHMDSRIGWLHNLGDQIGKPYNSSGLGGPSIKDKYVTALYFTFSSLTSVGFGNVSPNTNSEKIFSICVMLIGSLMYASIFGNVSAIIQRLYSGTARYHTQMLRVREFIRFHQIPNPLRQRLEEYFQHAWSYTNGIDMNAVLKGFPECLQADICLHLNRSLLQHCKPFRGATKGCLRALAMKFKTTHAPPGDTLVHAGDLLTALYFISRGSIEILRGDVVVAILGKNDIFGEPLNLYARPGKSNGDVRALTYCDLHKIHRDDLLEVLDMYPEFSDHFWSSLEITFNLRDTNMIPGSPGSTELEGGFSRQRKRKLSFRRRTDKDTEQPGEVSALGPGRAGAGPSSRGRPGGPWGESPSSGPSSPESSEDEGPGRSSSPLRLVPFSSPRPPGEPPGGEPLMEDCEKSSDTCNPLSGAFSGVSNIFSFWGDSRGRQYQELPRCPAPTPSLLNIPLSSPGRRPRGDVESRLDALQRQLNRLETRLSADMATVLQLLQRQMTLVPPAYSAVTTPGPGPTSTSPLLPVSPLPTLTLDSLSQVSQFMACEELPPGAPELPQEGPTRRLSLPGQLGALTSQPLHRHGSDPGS

[2] = Oral bioavailability in rat; assay type: ADME, organism-based; conditions: in vivo
[3] = Apparent permeability across human Caco2 cells; assay type: ADME, cell-based; conditions: Caco-2
[4] = Oral bioavailability in dog; assay type: ADME, organism-based, Canis lupus familiaris; conditions: in vivo
[5] = Solubility in water; assay type: physicochemical
[6] = Solubility in simulated gastric fluid at pH 2.0; assay type: physicochemical
[7] = Stability in simulated intestinal fluid at pH 7.5 assessed as half life; assay type: physicochemical; conditions: for Stability: simulated gi fluid
[8] = Stability in plasma (unknown origin) assessed as unchanged prodrug level; assay type: ADME, cell-free
[9] = Solubility in simulated intestinal fluid at pH 7.5; assay type: physicochemical
[10] = tested on: Liver; test: Stability in mouse liver microsomes assessed as prodrug hydrolysis; assay type: ADME, Microsome
How it was run: (§1)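 Ester prodrug incubated in liver microsomal preparations from mouse, rat, dog, monkey and human; percent of ester remaining followed at 0, 10, 30 and 90 min. A buffer-only incubation without microsomes served as control.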

[11] = tested on: Plasma; test: Stability in dog plasma assessed as unchanged prodrug level on days 1 and 6; assay type: ADME, cell-free, Canis lupus familiaris
How it was run: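 Unchanged prodrug measured in dog plasma on days 1 and 6 of subchronic safety studies after dosing with the ester prodrug.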

[12] = tested on: Liver; test: Stability in dog liver microsomes assessed as prodrug hydrolysis; assay type: ADME, Canis lupus familiaris, Microsome; how it was run: as §1
[13] = tested on: Rattus norvegicus; test: Cmax in rat at 50 mg/kg, po; assay type: ADME, organism-based; design: dose 50 mg/kg, route oral; conditions: in vivo
How it was run: (§2)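 Ester prodrug given orally (rat and dog 50 mg/kg, monkey 30 mg/kg). Plasma exposure measured as the parent acid, reported as AUC and Cmax; bioavailability (F%) calculated for the acid.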

[14] = tested on: Cynomolgus monkey; test: Antiinflammatory activity in cynomolgus monkey challenged with aerosolized Ascaris suum extract assessed as reduction in total leukocytes influx into lungs at 10 and 30 mg/kg, po administered 2 hrs before antigen challenge measured 24 hrs after antigen challenge; assay type: functional, organism-based; design: dose 30 mg/kg; conditions: Macaca fascicularis
How it was run: (§3)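 Cynomolgus monkeys (atopic) dosed orally at 10 or 30 mg/kg, or vehicle, then challenged 2 h later with aerosolized Ascaris suum extract. Bronchiolar lavage fluid collected 24 h post-challenge and inflammatory cells counted by type (macrophages, neutrophils, eosinophils, lymphocytes, total) as cells ×10^4/mL.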

[15] = Oral bioavailability in rat at 50 mg/kg; assay type: ADME, organism-based; conditions: in vivo; how it was run: as §2
[16] = tested on: Canis familiaris; test: AUC in dog assessed as (2S)-2-(2,6-dichlorobenzamido)-3-(4-(2-hydroxy-1,6-dimethyl-4-(trifluoromethyl)-1,2-dihydropyridin-3-yl)phenyl)propanoic acid level at 50 mg/kg, po; assay type: ADME, organism-based, Canis lupus familiaris, Plasma; design: dose 50 mg/kg, route oral; conditions: in vivo; how it was run: as §2
[17] = tested on: Cynomolgus monkey; test: Antiinflammatory activity in cynomolgus monkey challenged with aerosolized Ascaris suum extract assessed as reduction in eosinophils influx into lungs at 10 and 30 mg/kg, po administered 2 hrs before antigen challenge measured 24 hrs after antigen challenge; assay type: functional, organism-based; design: dose 30 mg/kg; conditions: Macaca fascicularis; how it was run: as §3
[18] = tested on: Macaca fascicularis; test: Oral bioavailability in monkey at 30 mg/kg; conditions: cynomolgus monkey, in vivo
[19] = tested on: Canis familiaris; test: Cmax in dog at 50 mg/kg, po; assay type: ADME, organism-based, Canis lupus familiaris; design: dose 50 mg/kg, route oral; conditions: in vivo; how it was run: as §2
[20] = tested on: Cynomolgus monkey; test: Antiinflammatory activity in cynomolgus monkey challenged with aerosolized Ascaris suum extract assessed as reduction in neutrophils influx into lungs at 10 and 30 mg/kg, po administered 2 hrs before antigen challenge measured 24 hrs after antigen challenge; assay type: functional, organism-based; design: dose 30 mg/kg; conditions: Macaca fascicularis; how it was run: as §3
[21] = Stability in monkey liver microsomes assessed as prodrug hydrolysis; assay type: ADME, Macaca mulatta, Microsome; conditions: rhesus monkey; how it was run: as §1
[22] = tested on: Liver microsomes; test: Stability in rat liver microsomes assessed as prodrug hydrolysis; assay type: ADME, Microsome; how it was run: as §1
[23] = tested on: Liver microsomes; test: Stability in human liver microsomes assessed as prodrug hydrolysis; assay type: ADME, Microsome; how it was run: as §1
[24] = Oral bioavailability in dog at 50 mg/kg; assay type: ADME, organism-based, Canis lupus familiaris; conditions: in vivo; how it was run: as §2
[25] = tested on: Cynomolgus monkey; test: Antiinflammatory activity in cynomolgus monkey challenged with aerosolized Ascaris suum extract assessed as reduction in lymphocytes influx into lungs at 10 and 30 mg/kg, po administered 2 hrs before antigen challenge measured 24 hrs after antigen challenge; assay type: functional, organism-based; design: dose 30 mg/kg; conditions: Macaca fascicularis; how it was run: as §3
[26] = tested on: Macaca fascicularis; test: AUC in monkey assessed as (2S)-2-(2,6-dichlorobenzamido)-3-(4-(2-hydroxy-1,6-dimethyl-4-(trifluoromethyl)-1,2-dihydropyridin-3-yl)phenyl)propanoic acid level at 30 mg/kg, po; conditions: cynomolgus monkey, in vivo
[27] = tested on: Rattus norvegicus; test: AUC in rat assessed as (2S)-2-(2,6-dichlorobenzamido)-3-(4-(2-hydroxy-1,6-dimethyl-4-(trifluoromethyl)-1,2-dihydropyridin-3-yl)phenyl)propanoic acid level at 50 mg/kg, po; assay type: ADME, organism-based, Plasma; design: dose 50 mg/kg, route oral; conditions: in vivo; how it was run: as §2
[28] = molecular target: Integrin alpha-4/beta-7 (Homo sapiens) (UniProt P13612+P26010); test: Inhibition of human MAdCAM1 binding to integrin alpha4beta7 receptor in human RPMI 8866 cells labeled with Calcein AM relative to RO0270608; assay type: cell-based
How it was run: (§4)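 Serially diluted compound tested for blocking adhesion of Calcein AM-labelled cells to recombinant human counter-ligand: RAMOS cells on VCAM-1 (α4β1) and RPMI 8866 cells on MAdCAM-1 (α4β7). Cells activated beforehand in Mn2+-containing binding buffer for maximal activation. IC50 taken from fluorescence; RO0270608 run on every plate, and relative potency expressed as fold versus this control because cell activity drifted with passage.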

[29] = molecular target: T1, Integrin alpha-4/beta-1 (Homo sapiens, UniProt P05556+P13612); test: Inhibition of human VCAM1 binding to integrin alpha4beta1 receptor in human Ramos cells labeled with Calcein AM; assay type: cell-based; how it was run: as §4
T1 sequence (P05556 whole entry, one chain of several): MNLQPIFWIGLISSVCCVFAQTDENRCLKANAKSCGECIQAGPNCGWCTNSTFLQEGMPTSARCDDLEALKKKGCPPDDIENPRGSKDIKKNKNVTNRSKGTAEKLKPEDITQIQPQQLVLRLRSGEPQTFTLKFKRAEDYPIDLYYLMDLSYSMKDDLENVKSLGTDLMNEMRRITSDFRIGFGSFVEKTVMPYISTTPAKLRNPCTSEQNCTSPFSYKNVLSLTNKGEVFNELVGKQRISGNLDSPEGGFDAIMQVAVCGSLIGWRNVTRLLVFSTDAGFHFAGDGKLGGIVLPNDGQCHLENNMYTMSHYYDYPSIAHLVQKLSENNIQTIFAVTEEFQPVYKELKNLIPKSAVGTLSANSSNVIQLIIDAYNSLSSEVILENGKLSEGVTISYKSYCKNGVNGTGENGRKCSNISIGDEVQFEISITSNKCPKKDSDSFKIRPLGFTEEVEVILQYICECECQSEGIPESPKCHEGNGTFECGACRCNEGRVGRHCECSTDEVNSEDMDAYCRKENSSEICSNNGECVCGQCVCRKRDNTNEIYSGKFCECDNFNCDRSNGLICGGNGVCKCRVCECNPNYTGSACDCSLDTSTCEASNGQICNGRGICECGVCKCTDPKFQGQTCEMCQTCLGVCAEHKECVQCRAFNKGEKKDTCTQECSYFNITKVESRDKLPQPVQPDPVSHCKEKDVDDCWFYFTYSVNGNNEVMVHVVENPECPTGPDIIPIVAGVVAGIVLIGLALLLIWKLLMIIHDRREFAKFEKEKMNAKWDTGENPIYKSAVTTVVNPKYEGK

[30] = molecular target: T1, Integrin alpha-4/beta-1; test: Inhibition of human VCAM1 binding to integrin alpha4beta1 receptor in human Ramos cells labeled with Calcein AM relative to RO0270608; assay type: cell-based; how it was run: as §4
[31] = Clearance in dog at 10 mg/kg, iv; assay type: ADME, organism-based, Canis lupus familiaris; design: dose 10 mg/kg, route intravenous; conditions: in vivo
How it was run: (§5)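 Intravenous pharmacokinetics of the acid: rat and dog dosed at 10 mg/kg, monkey at 15 mg/kg. AUC (ng h/mL), clearance (mL/min/kg) and Vss (mL/kg) derived from plasma levels.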

[32] = molecular target: T2, Integrin alpha-4/beta-7 (Homo sapiens, UniProt P13612+P26010); test: Inhibition of human MAdCAM1 binding to integrin alpha4beta7 receptor in human RPMI 8866 cells labeled with Calcein AM; assay type: cell-based; how it was run: as §4
T2 sequence (P13612 whole entry): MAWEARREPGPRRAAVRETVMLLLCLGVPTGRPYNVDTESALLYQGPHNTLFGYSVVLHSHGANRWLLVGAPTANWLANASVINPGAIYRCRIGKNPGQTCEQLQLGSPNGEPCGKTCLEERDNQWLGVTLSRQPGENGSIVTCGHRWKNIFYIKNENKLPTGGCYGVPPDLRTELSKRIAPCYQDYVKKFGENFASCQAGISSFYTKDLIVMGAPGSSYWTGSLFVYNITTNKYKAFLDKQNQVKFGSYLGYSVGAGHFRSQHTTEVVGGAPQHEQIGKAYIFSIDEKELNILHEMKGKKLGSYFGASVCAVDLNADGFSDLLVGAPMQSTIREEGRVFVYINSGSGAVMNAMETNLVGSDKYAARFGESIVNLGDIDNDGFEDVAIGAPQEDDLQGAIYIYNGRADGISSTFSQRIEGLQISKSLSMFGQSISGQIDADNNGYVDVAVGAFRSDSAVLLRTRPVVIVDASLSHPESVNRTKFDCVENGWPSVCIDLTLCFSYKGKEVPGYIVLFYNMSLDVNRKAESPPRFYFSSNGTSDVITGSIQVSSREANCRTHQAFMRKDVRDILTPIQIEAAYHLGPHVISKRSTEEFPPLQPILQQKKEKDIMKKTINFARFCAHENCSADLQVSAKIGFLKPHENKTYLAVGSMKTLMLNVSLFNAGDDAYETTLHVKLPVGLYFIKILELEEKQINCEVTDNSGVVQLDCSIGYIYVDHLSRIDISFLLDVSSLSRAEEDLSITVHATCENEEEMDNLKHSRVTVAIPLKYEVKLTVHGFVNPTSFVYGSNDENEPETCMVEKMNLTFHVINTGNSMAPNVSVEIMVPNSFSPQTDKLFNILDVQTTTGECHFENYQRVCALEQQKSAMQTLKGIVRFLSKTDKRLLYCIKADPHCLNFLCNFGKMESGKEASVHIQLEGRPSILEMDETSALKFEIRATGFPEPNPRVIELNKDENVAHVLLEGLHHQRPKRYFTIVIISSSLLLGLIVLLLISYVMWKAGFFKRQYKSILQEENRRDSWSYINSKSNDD
T2 sequence (P26010 whole entry): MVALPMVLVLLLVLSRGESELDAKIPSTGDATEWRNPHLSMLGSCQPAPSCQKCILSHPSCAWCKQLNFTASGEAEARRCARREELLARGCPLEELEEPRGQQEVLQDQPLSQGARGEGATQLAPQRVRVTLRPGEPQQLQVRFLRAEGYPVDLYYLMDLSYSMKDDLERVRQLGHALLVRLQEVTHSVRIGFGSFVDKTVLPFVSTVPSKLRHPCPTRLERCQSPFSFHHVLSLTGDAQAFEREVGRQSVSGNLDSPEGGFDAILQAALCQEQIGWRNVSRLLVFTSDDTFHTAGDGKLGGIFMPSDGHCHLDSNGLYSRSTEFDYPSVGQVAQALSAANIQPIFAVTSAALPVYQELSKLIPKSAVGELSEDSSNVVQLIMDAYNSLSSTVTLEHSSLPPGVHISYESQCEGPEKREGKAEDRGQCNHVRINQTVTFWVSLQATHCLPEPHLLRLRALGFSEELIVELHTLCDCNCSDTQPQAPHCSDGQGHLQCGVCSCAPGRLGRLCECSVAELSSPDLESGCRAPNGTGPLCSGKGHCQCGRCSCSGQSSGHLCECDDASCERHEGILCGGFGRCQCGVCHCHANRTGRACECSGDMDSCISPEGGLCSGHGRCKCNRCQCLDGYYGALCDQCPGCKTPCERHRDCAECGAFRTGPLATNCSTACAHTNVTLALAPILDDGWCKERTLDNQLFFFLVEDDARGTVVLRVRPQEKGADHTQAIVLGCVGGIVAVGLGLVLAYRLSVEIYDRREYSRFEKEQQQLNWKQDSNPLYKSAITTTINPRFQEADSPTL

[33] = AUC in monkey at 15 mg/kg, iv; conditions: cynomolgus monkey, plasma
[34] = AUC in dog at 10 mg/kg, iv; assay type: ADME, organism-based, Canis lupus familiaris; design: dose 10 mg/kg, route intravenous; conditions: plasma; how it was run: as §5
[35] = Clearance in monkey at 15 mg/kg, iv; conditions: cynomolgus monkey, in vivo
[36] = AUC in rat at 10 mg/kg, iv; assay type: ADME, organism-based; design: dose 10 mg/kg, route intravenous; conditions: plasma; how it was run: as §5
[37] = Clearance in rat at 10 mg/kg, iv; assay type: ADME, organism-based; design: dose 10 mg/kg, route intravenous; conditions: in vivo; how it was run: as §5
[38] = simulated gastric fluid, read-out: solubility

CCOC(=O)[C@H](Cc1ccc(-c2c(C(F)(F)F)cc(C)n(C)c2=O)cc1)NC(=O)c1c(Cl)cccc1Cl
IC20 [1]: 2700 nM
bioavailability [2]: 18%
Papp [3]: 27.1 ×10⁻⁶ cm/s
bioavailability [4]: 2%
solubility [5]: 6 µg/mL (≈ 10.8 µM)
solubility ([6]; simulated gi fluid, BLD = below limit of detection): BLD
Stability [7]: Stable

Cc1cc(C(F)(F)F)c(-c2ccc(C[C@H](NC(=O)c3c(Cl)cccc3Cl)C(=O)OCCN3CCOCC3)cc2)c(=O)n1C
IC20 [1]: 11000 nM
bioavailability [2]: 15%
Papp [3]: 16.2 ×10⁻⁶ cm/s
solubility [6, 38]: > 13000 µg/mL
half-life ([7]; simulated intestinal fluid): 4 h
Stability [8]: Stable
solubility [9]: 200 µg/mL (≈ 312 µM)

Cc1cc(C(F)(F)F)c(-c2ccc(C[C@H](NC(=O)c3c(Cl)cccc3Cl)C(=O)OCCCN3CCOCC3)cc2)c(=O)n1C
Stability [10]: Unstable
IC20 [1]: 2900 nM
Stability [11]: 10%
Stability [12]: Stable
Cmax [13]: 2500 ng/mL
Activity [14]: Active
bioavailability [15]: 11%
bioavailability [2]: 11%
AUC [16]: 6420 ng·h/mL
Activity [17]: Active
bioavailability [18]: 46%
Papp [3]: 16.5 ×10⁻⁶ cm/s
Cmax [19]: 2400 ng/mL
Activity [20]: Active
Stability [21]: Unstable
Stability [22]: Unstable
Stability [23]: Stable
solubility [6, 38]: 3900 µg/mL (≈ 5960 µM)
Stability [7]: Stable
bioavailability [24]: 13%
Activity [25]: Active
AUC [26]: 30150 ng·h/mL
solubility [9]: 330 µg/mL (≈ 504 µM)
AUC [27]: 6100 ng·h/mL

Cc1cc(C(F)(F)F)c(-c2ccc(C[C@H](NC(=O)c3c(Cl)cccc3Cl)C(=O)O)cc2)c(=O)n1C
Ratio IC50 [28]: 6.5
IC50 [29]: 32 nM
Ratio IC50 [30]: 0.81
Papp [3]: 0.14 ×10⁻⁶ cm/s
clearance [31]: 16.5 mL/min/kg
IC50 [32]: 42 nM
AUC [33]: 35100 ng·h/mL
AUC [34]: 10900 ng·h/mL
clearance [35]: 3 mL/min/kg
AUC [36]: 10900 ng·h/mL
clearance [37]: 15.7 mL/min/kg
